Source: ChEMBL document CHEMBL2176991 (J Med Chem, 2012)
pIC50, pKi: −log10 of the molar value. Calls of active or inactive are those of the source. The rule behind the calls is not given here. Square brackets hold non-standard residues; d marks the D form. Peptide text beside a SMILES is read from it. * marks the point of attachment. X4 = O=C1OC2(c3ccc(O)cc3Oc3cc(O)ccc32)c2cccc(NC(=S)*)c21; βAla = NCCC(=O)O

Tests used:
[1] = biological target: Furin (Homo sapiens, UniProt P09958); test: Competitive inhibition of human recombinant furin expressed in Drosophila S2 cells using pyroGlu-Arg-Val-Lys-Arg-methyl-coumaryl-7-amide as substrate at pH 7.5 after 60 mins by spectrofluorometric analysis
How it was run: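 Recombinant soluble human furin from S2 medium, tested in 100 mM Hepes pH 7.5, 1 mM CaCl₂, 1 mM β-mercaptoethanol, 1.8 mg/mL BSA; substrate 100 μM, 37 °C, 60 min, kinetic fluorescence read. Inhibitors added at decreasing concentrations. Ki derived from IC50 by Cheng–Prusoff using Km 4.61 μM; three independent experiments.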

[2] = biological target: T1, Proprotein convertase subtilisin/kexin type 6 (Homo sapiens, UniProt P29122); test: Competitive inhibition of human recombinant PACE4 expressed in Drosophila S2 cells using pyroGlu-Arg-Val-Lys-Arg-methyl-coumaryl-7-amide as substrate at pH 6.5 after 60 mins by spectrofluorometric analysis
T1 sequence (P29122 whole entry): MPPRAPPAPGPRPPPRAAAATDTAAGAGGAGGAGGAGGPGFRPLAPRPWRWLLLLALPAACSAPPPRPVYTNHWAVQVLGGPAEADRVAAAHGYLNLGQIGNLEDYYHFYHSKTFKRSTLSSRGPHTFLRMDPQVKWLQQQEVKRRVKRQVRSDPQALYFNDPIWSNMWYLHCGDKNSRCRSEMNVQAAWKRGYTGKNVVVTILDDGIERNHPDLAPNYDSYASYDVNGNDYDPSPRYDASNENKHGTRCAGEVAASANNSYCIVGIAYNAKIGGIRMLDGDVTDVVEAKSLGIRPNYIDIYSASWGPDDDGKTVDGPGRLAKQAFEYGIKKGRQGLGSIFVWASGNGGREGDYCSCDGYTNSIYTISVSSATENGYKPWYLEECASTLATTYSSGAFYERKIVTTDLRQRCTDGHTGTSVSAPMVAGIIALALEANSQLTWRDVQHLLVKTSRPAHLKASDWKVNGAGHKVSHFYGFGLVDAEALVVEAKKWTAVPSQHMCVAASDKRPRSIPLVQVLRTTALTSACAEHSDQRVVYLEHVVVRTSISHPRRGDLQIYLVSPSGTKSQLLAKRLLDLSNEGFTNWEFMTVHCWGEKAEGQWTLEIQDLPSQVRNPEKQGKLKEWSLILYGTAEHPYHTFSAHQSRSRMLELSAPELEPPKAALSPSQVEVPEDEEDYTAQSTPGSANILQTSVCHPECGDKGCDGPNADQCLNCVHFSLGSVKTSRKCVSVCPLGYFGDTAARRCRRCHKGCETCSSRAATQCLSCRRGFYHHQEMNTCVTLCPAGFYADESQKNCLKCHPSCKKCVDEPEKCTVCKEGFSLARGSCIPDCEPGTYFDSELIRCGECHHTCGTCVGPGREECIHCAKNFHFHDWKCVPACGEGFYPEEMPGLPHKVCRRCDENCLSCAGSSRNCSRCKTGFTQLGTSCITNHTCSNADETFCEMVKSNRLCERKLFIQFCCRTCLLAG
How it was run: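 Soluble human PACE4 purified from S2 conditioned medium, assayed in 20 mM Bis-Tris pH 6.5, 1 mM CaCl₂, 1.8 mg/mL BSA with 100 μM substrate, 37 °C, 60 min. Real-time fluorescence read; inhibitors added at decreasing concentrations. Ki from IC50 by Cheng–Prusoff, Km 3.5 μM. Means of three independent experiments.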

[3] = organism: Homo sapiens; test: Selectivity ratio of Ki for human recombinant furin to Ki for human recombinant PACE4
[4] = Stability of the compound in presence of aminopeptidase; format: ADME
[5] = test system: DU-145; test: Cytotoxicity against human DU145 cells assessed as growth inhibition after 72 hrs by MTT assay; format: functional, cell-based; settings: DU-145, 72 h
How it was run: (§1)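 Cells plated in 96-well format: DU145 and PC3 at 1500/well, LNCaP at 2500/well on poly-lysine. After 24 h, medium was changed and peptide added for 72 h in RPMI 1640 (5% FBS for DU145, 10% for LNCaP and PC3). MTT at 1 mg/mL final for 4 h (DU145, LNCaP) or 6 h (PC3). Formazan dissolved in 2-propanol-HCl and signal normalized to vehicle (water, 0.1% DMSO). IC50 from curve fitting.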

[6] = test system: DU-145; test: Cellular uptake in human DU145 cells at 10 uM after 1 hr by propidium iodide staining-based FACS flow cytometric analysis; format: ADME, cell-based; settings: du-145, 1 h
How it was run: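 DU145 cells (4 × 10⁵) incubated 1 h with 10 μM FITC-labeled peptide in serum-free RPMI, then pelleted and washed twice with 0.05% trypsin for 5 min at 37 °C to strip membrane-bound label. Propidium iodide (10 μg/mL, 2 min) used to exclude cells with damaged membranes. At least 10000 events acquired by FACS; uptake reported as geometric mean fluorescence.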

[7] = test system: LNCaP; test: Cell cycle arrest in human LNCAP cells assessed as decrease in accumulation at S phase after 96 hrs by propidium iodide staining-based FACS flow cytometric analysis; format: functional
[8] = test system: LNCaP; test: Cell cycle arrest in human LNCAP cells assessed as accumulation at S phase at 200 uM after 96 hrs by propidium iodide staining-based FACS flow cytometric analysis (reference value: 15.6 +/- 1.3 %); format: functional
[9] = test system: LNCaP; test: Cell cycle arrest in human LNCAP cells assessed as accumulation at G0/G1 phase after 96 hrs by propidium iodide staining-based FACS flow cytometric analysis
[10] = test system: PC-3; test: Cytotoxicity against human PC3 cells assessed as growth inhibition after 72 hrs by MTT assay; format: functional, cell-based; how it was run: as §1
[11] = test system: LNCaP; test: Cell cycle arrest in human LNCAP cells assessed as accumulation at G0/G1 phase at 100 uM after 96 hrs by propidium iodide staining-based FACS flow cytometric analysis (reference value: 74.3 +/- 0.1 %); format: functional
[12] = test system: LNCaP; test: Cytotoxicity against human LNCAP cells assessed as growth inhibition after 72 hrs by MTT assay; format: functional, cell-based; how it was run: as §1

Furin, sequence (P09958 whole entry): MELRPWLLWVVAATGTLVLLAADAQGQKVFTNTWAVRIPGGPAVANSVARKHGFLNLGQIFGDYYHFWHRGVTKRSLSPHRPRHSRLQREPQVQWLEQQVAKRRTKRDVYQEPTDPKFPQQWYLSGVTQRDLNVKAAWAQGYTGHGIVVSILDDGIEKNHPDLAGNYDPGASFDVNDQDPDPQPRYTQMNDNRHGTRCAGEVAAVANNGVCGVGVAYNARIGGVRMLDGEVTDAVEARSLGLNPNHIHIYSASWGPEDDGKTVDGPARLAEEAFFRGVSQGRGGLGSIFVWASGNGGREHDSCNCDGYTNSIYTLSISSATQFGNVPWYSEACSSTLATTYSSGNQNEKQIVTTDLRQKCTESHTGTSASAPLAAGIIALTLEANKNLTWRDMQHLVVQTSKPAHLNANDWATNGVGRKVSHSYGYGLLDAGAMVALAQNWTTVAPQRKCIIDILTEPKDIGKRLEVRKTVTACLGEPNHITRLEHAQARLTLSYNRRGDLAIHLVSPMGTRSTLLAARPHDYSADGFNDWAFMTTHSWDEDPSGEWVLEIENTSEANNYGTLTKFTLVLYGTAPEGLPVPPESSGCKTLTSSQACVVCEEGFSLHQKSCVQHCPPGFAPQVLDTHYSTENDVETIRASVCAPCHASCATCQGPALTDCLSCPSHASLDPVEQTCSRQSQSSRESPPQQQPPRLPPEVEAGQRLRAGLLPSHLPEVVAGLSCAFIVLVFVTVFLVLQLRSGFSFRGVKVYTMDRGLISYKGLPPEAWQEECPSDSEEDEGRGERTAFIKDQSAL

Row | SMILES | pKi [1] | pKi [2] | Ratio Ki [3] | also measured
1 | CC(=O)N[C@@H](CC(C)C)C(=O)N[C@@H](CC(C)C)C(=O)N[C@@H](CCCN=C(N)N)C(=O)N[C@H](C(=O)N[C@@H](CCCCN)C(=O)N[C@@H](CCCN=C(N)N)C(N)=O)C(C)C | 6.05 | 6.62 |  | 
2 | NCCCC[C@H](NC(=O)[C@H](CCCCN)NC(=O)[C@H](CCCN=C(N)N)NC(=O)[C@H](CC(=O)O)NC(=O)[C@H](Cc1ccccc1)NC(=O)CN)C(=O)N[C@@H](CCCN=C(N)N)C(=O)O (H-GFDRKKR-OH) | < 6.00 | < 6.00 |  | 
3 | CC(C)[C@H](N)C(=O)N[C@@H](CCCCN)C(=O)N[C@@H](CCCNC(=N)N)C(=O)N[C@@H](CCCNC(=N)N)C(=O)N[C@H](C(=O)N[C@@H](CCCCN)C(=O)N[C@@H](CCCNC(=N)N)C(=O)O)C(C)C (H-VKRRVKR-OH) |  |  | 2.7 | 
4 | CC(C)C[C@H](NC(=O)[C@@H](N)CC(C)C)C(=O)N[C@@H](CCCNC(=N)N)C(=O)N[C@@H](CCCNC(=N)N)C(=O)N[C@@H](C)C(=O)N[C@@H](CCCCN)C(=O)N[C@@H](CCCNC(=N)N)C(=O)O (H-LLRRAKR-OH) |  | 9.47 | 36 | 
5 | C[C@H](N)C(=O)N[C@@H](CCCCN)C(=O)N[C@@H](CCCNC(=N)N)C(=O)N[C@@H](CCCNC(=N)N)C(=O)N[C@H](C(=O)N[C@@H](CCCCN)C(=O)N[C@@H](CCCNC(=N)N)C(=O)O)[C@@H](C)O (H-AKRRTKR-OH) |  | 9.40 | 4.2 | 
6 | N=C(N)NCCC[C@H](NC(=O)[C@H](CCCCN)NC(=O)[C@H](CCCCN)NC(=O)[C@H](CCCNC(=N)N)NC(=O)[C@H](CC(=O)O)NC(=O)[C@H](Cc1ccccc1)NC(=O)CN)C(=O)O (H-GFDRKKR-OH) |  |  | 1 | 
7 | CC(=O)N[C@H](CC(C)C)C(=O)N[C@@H](CC(C)C)C(=O)N[C@@H](CC(C)C)C(=O)N[C@@H](CC(C)C)C(=O)N[C@@H](CCCN=C(N)N)C(=O)N[C@H](C(=O)N[C@@H](CCCCN)C(=O)N[C@@H](CCCN=C(N)N)C(N)=O)C(C)C |  |  |  | Stability [4]: Stable
8 | N=C(N)NCCC[C@H](NC(=O)[C@H](CCCCN)NC(=O)[C@H](CO)NC(=O)[C@H](CCCNC(=N)N)NC(=O)[C@H](CCC(=O)O)NC(=O)[C@H](CCCCN)NC(=O)[C@@H](N)CCC(=O)O)C(=O)O (H-EKERSKR-OH) |  |  | 1.3 | 
9 | CC(C)[C@H](N)C(=O)N[C@@H](CCCCN)C(=O)N[C@@H](CCCN=C(N)N)C(=O)N[C@@H](CCCN=C(N)N)C(=O)N[C@H](C(=O)N[C@@H](CCCCN)C(=O)N[C@@H](CCCN=C(N)N)C(=O)O)C(C)C (H-VKRRVKR-OH) |  | 8.70 |  | 
10 | CC(C)C[C@H](N)C(=O)N[C@@H](CCCN=C(N)N)C(=O)N[C@@H](CCCN=C(N)N)C(=O)N[C@@H](CCCN=C(N)N)C(=O)N[C@H](C(=O)N[C@@H](CCCCN)C(=O)N[C@@H](CCCN=C(N)N)C(=O)O)C(C)C (H-LRRRVKR-OH) | 8.05 | 8.15 |  | 
11 | CC(=O)N[C@@H](CC(C)C)C(=O)N[C@@H](CC(C)C)C(=O)N[C@@H](CC(C)C)C(=O)N[C@@H](CCCN=C(N)N)C(=O)N[C@H](C(=O)N[C@@H](CCCCN)C(=O)N[C@@H](CCCN=C(N)N)C(N)=O)C(C)C | 6.40 | 7.74 |  | 
12 | CC(=O)CCCCCCCCN[C@@H](CC(C)C)C(=O)N[C@@H](CC(C)C)C(=O)N[C@@H](CC(C)C)C(=O)N[C@@H](CC(C)C)C(=O)N[C@@H](CCCNC(=N)N)C(=O)N[C@H](C(=O)N[C@@H](CCCCN)C(=O)N[C@@H](CCCNC(=N)N)C(N)=O)C(C)C | 6.30 | 7.64 |  | pIC50 [5]: 4.10
13 | CC(C)C[C@H](NC(=O)CCNC(=S)Nc1cccc2c1C(=O)OC21c2ccc(O)cc2Oc2cc(O)ccc21)C(=O)N[C@@H](CC(C)C)C(=O)N[C@@H](CC(C)C)C(=O)N[C@@H](CC(C)C)C(=O)N[C@@H](CCCNC(=N)N)C(=O)N[C@H](C(=O)N[C@@H](CCCCN)C(=O)N[C@@H](CCCNC(=N)N)C(N)=O)C(C)C ({X4-βAla}-LLLLRVKR-NH2) |  |  |  | Drug uptake [6]: Active
14 | CC(C)[C@H](N)C(=O)N[C@@H](CCCCN)C(=O)N[C@@H](CCCCN)C(=O)N[C@@H](CCCNC(=N)N)C(=O)N[C@H](C(=O)N[C@@H](CCCCN)C(=O)N[C@@H](CCCNC(=N)N)C(=O)O)[C@@H](C)O (H-VKKRTKR-OH) |  |  | 2.2 | 
15 | CC(=O)N[C@@H](CC(C)C)C(=O)N[C@@H](CC(C)C)C(=O)N[C@@H](CC(C)C)C(=O)N[C@@H](CC(C)C)C(=O)N[C@@H](CCCNC(=N)N)C(=O)N[C@H](C(=O)N[C@@H](CCCCN)C(=O)N[C@@H](CCCNC(=N)N)C(N)=O)C(C)C (Ac-LLLLRVKR-NH2) |  |  |  | Activity [7]: Dose-dependent effect; Activity [8]: 9.3%; Activity [9]: Dose-dependent effect; growth inhibition (GI) [10]: inactive; Activity [11]: 79.7%
16 | CC(=O)OCCOCCOCCOCCOCCOCCOCCOCCN[C@@H](CC(C)C)C(=O)N[C@@H](CC(C)C)C(=O)N[C@@H](CC(C)C)C(=O)N[C@@H](CC(C)C)C(=O)N[C@@H](CCCNC(=N)N)C(=O)N[C@H](C(=O)N[C@@H](CCCCN)C(=O)N[C@@H](CCCNC(=N)N)C(N)=O)C(C)C | 6.32 | 7.72 |  | pIC50 [5]: < 3.30
17 | CC(=O)N[C@@H](CC(C)C)C(=O)N[C@@H](CC(C)C)C(=O)N[C@@H](CC(C)C)C(=O)N[C@@H](CC(C)C)C(=O)N[C@@H](CCCNC(=N)N)C(=O)N[C@H](C(=O)N[C@@H](CCCCN)C(=O)N[C@H](CCCNC(=N)N)C(N)=O)C(C)C (Ac-LLLLRVK[dR]-NH2) |  |  |  | pIC50 [5]: 3.36; pIC50 [12]: 3.41
18 | CC(C)C[C@H](N)C(=O)N[C@@H](CCCNC(=N)N)C(=O)N[C@@H](CCCNC(=N)N)C(=O)N[C@@H](CCCNC(=N)N)C(=O)N[C@H](C(=O)N[C@@H](CCCCN)C(=O)N[C@@H](CCCNC(=N)N)C(=O)O)C(C)C (H-LRRRVKR-OH) |  |  | 1.3 | 
